In ChEMBL document CHEMBL3232996, “Synthesis and biological evaluation of novel (123)I-labeled 4-(4-iodophenyl)butanoyl-L-prolyl-(2S)-pyrrolidines for imaging prolyl oligopeptidase in vivo” (Eur J Med Chem, 2014):

Columns and labels:
Mus musculus [1] = assay: Biodistribution in C57Bl/6JRccHsd mouse salivary gland at 2.86 +/- 1.26 MBq, iv measured at 80 mins by SPECT analysis; type: ADME, organism-based; conditions: in vivo
Outline: (§1)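 Organs excised at 5, 20, 40, 80 or 160 min and radioactivity gamma-counted as %ID/g (brain also as %ID). Blocking groups received KYP-2047 (50 µmol/kg, 10 mL/kg, 1% DMSO in 0.9% NaCl) i.p. 10 min before tracer. Mean ± SD, n = 2–4 per time point. Blocking compared by two-tailed Student's t test.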

[2] = Plasma protein binding in iv dosed C57Bl/6JRccHsd mouse measured at 40 mins; type: ADME, organism-based; conditions: read-out: PPB (converted)
Outline: (§2)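 Male mice given 3.6 MBq tracer i.v. via lateral tail vein; blocking groups got POP inhibitor i.p. (50 µmol/kg, 10 mL/kg, 1% DMSO in 0.9% NaCl) 10 min before. Heparinized cardiac blood on ice, gamma-counted, spun 5 min at 2000 g; plasma counted, precipitated with 1.5 volumes acetonitrile, respun; cell-bound, protein-bound and free fractions expressed as % of blood activity; n = 3.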

Plasma = assay: Stability in human plasma at 2.5 MBq/ml up to 120 mins by HPLC analysis; type: ADME, cell-free; conditions: 2 h
[3] = Drug uptake in iv dosed C57Bl/6JRccHsd mouse blood cells measured at 20 mins post dose pretreated with 50 umol/kg, ip prolyl oligopeptidase inhibitor KYP-2047 10 mins before compound dosing by SPECT analysis; type: ADME, organism-based; conditions: in vivo
Outline: (§3)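 Mice got tracer i.v., some after i.p. KYP-2047 (50 µmol/kg) 10 min before. Cardiac blood was collected at 20, 40, 80 or 160 min and spun 5 min at 2000 g into cells and plasma. Plasma was precipitated with acetonitrile and pellet and supernatant were gamma-counted. Activity in cells, protein-bound and free plasma is given as % of total blood activity, n = 3.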

Brain [4] = assay: Biodistribution in C57Bl/6JRccHsd mouse brain at 2.86 +/- 1.26 MBq, iv measured at 5 mins by SPECT analysis; type: ADME, organism-based; conditions: in vivo; outline: as §1
Blood [5] = assay: Biodistribution in C57Bl/6JRccHsd mouse blood at 2.86 +/- 1.26 MBq, iv measured at 80 mins by SPECT analysis; type: ADME, organism-based; conditions: in vivo; outline: as §1
Brain [6] = assay: Biodistribution in C57Bl/6JRccHsd mouse brain at 2.86 +/- 1.26 MBq, iv measured at 40 mins by SPECT analysis; type: ADME, organism-based; conditions: in vivo; outline: as §1
[7] = Biodistribution in left brain hemisphere of iv dosed C57BL/6JRccHsd mouse LPS-induced acute neuroinflammation model dosed 24 hrs after LPS challenge and measured at 80 mins post dose; type: ADME, organism-based; conditions: read-out: Drug uptake
Outline: (§4)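 Male mice under isoflurane got a stereotaxic LPS injection (E. coli 055:B5) into the left striatum, with buprenorphine 0.1 mg/kg s.c. for post-operative pain. The right hemisphere served as intact control. Tracer was given i.v. 24 h later. Left and right hemisphere and whole-brain radioactivity were measured 80 min post injection as %ID/g or %ID, n = 3.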

[8] = Drug uptake in iv dosed C57Bl/6JRccHsd mouse blood cells measured at 20 mins; type: ADME, organism-based; conditions: in vivo; outline: as §3
[9] = Fraction unbound in iv dosed C57Bl/6JRccHsd mouse plasma measured at 160 mins post dose pretreated with 50 umol/kg, ip prolyl oligopeptidase inhibitor KYP-2047 10 mins before compound dosing by SPECT analysis; type: ADME, organism-based; outline: as §3
[10] = Fraction unbound in iv dosed C57Bl/6JRccHsd mouse plasma measured at 20 mins post dose pretreated with 50 umol/kg, ip prolyl oligopeptidase inhibitor KYP-2047 10 mins before compound dosing by SPECT analysis; type: ADME, organism-based; outline: as §2
[11] = Plasma protein binding in iv dosed C57Bl/6JRccHsd mouse measured at 160 mins; type: ADME, organism-based; conditions: in vivo; outline: as §2
[12] = Fraction unbound in iv dosed C57Bl/6JRccHsd mouse plasma measured at 160 mins; type: ADME, organism-based; outline: as §3
Kidney [13] = assay: Biodistribution in C57Bl/6JRccHsd mouse kidney at 2.86 +/- 1.26 MBq, iv measured at 80 mins by SPECT analysis; type: ADME, organism-based; conditions: in vivo; outline: as §1
Mus musculus [14] = assay: Biodistribution in gastrocnemius muscle of iv dosed C57BL/6JRccHsd mouse turpentine-induced acute localized inflammation model after 20 mins to 24 hrs by SPEC-CT analysis (reference value: 2.0 +/- 0.6 %ID/g); type: ADME, organism-based; conditions: in vivo
Kidney [15] = assay: Biodistribution in C57Bl/6JRccHsd mouse kidney at 2.86 +/- 1.26 MBq, iv measured at 80 mins post dose pretreated with 50 umol/kg, ip prolyl oligopeptidase inhibitor KYP-2047 10 mins before compound dosing by SPECT analysis; type: ADME, organism-based; conditions: in vivo; outline: as §1
Blood [16] = assay: Biodistribution in C57Bl/6JRccHsd mouse blood at 2.86 +/- 1.26 MBq, iv measured at 160 mins post dose pretreated with 50 umol/kg, ip prolyl oligopeptidase inhibitor KYP-2047 10 mins before compound dosing by SPECT analysis; type: ADME, organism-based; conditions: in vivo; outline: as §1
Mus musculus [17] = assay: Biodistribution in C57Bl/6JRccHsd mouse testis at 2.86 +/- 1.26 MBq, iv measured at 80 mins post dose pretreated with 50 umol/kg, ip prolyl oligopeptidase inhibitor KYP-2047 10 mins before compound dosing by SPECT analysis; type: ADME, organism-based; conditions: in vivo; outline: as §1
[18] = Drug uptake in iv dosed C57Bl/6JRccHsd mouse blood cells measured at 80 mins; type: ADME, organism-based; conditions: in vivo; outline: as §3
[19] = Octanol-phosphate buffer partition coefficient, log P of the compound by shake-flask method; type: physicochemical
Outline: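 Tracer (700 kBq, in 1% DMSO/0.9% NaCl) shaken 3 min between n-octanol and 0.02 M phosphate buffer pH 7.4; octanol phase split into four tubes, re-extracted with equal buffer 10 min, centrifuged 5 min at 1000 g; log of octanol/buffer cpm per mL ratio, mean ± SD of four replicates.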

Brain [20] = assay: Biodistribution in C57Bl/6JRccHsd mouse brain at 2.86 +/- 1.26 MBq, iv measured at 80 mins post dose pretreated with 50 umol/kg, ip prolyl oligopeptidase inhibitor KYP-2047 10 mins before compound dosing by SPECT analysis; type: ADME, organism-based; conditions: in vivo; outline: as §1
Liver = assay: Biodistribution in C57Bl/6JRccHsd mouse liver at 2.86 +/- 1.26 MBq, iv measured at 80 mins by SPECT analysis; type: ADME, organism-based; conditions: in vivo; outline: as §1
Muscle tissue = assay: Biodistribution in C57Bl/6JRccHsd mouse muscle at 2.86 +/- 1.26 MBq, iv measured at 80 mins post dose pretreated with 50 umol/kg, ip prolyl oligopeptidase inhibitor KYP-2047 10 mins before compound dosing by SPECT analysis; type: ADME, organism-based; conditions: in vivo; outline: as §1
[21] = Plasma protein binding in iv dosed C57Bl/6JRccHsd mouse measured at 160 mins post dose pretreated with 50 umol/kg, ip prolyl oligopeptidase inhibitor KYP-2047 10 mins before compound dosing by SPECT analysis; type: ADME, organism-based; conditions: in vivo; outline: as §2
[22] = Biodistribution in brain of iv dosed C57BL/6JRccHsd mouse LPS-induced acute neuroinflammation model dosed 24 hrs after LPS challenge and measured at 80 mins post dose; type: ADME, organism-based; outline: as §4
[23] = Biodistribution in C57Bl/6JRccHsd mouse urine at 2.86 +/- 1.26 MBq, iv measured at 80 mins by SPECT analysis; type: ADME, organism-based; conditions: in vivo; outline: as §1
Mus musculus [24] = assay: Biodistribution in C57Bl/6JRccHsd mouse tongue at 2.86 +/- 1.26 MBq, iv measured at 80 mins by SPECT analysis; type: ADME, organism-based; conditions: in vivo; outline: as §1

Question: For `N#C[C@@H]1CCCN1C(=O)[C@@H]1CCCN1C(=O)CCCc1ccc([123I])cc1`, which Drug uptake (Mus musculus [1]) is on record?
Answer: The Drug uptake was 7.77 % ID/g.

Question: And the fraction unbound at 40 min [2]?
Answer: Its fraction unbound at 40 min is 0.98.

Question: What about the Stability (Plasma) of the same molecule?
Answer: Its Stability is “Stable”.

Question: And the Drug uptake [3]?
Answer: The Drug uptake was 53%.

Question: And the Drug uptake (Brain [4])?
Answer: The Drug uptake was 0.43 %ID.

Question: What about the Drug uptake (Blood [5]) of the same molecule?
Answer: Its Drug uptake is 2.1 % ID/g.

Question: What about the Drug uptake (Brain [6]) of the same molecule?
Answer: Its Drug uptake is 0.76 %ID.

Question: What about the tissue uptake at 80 min [7] of the same molecule?
Answer: Its tissue uptake at 80 min is 1.34 %ID/g.

Question: What about the Drug uptake [8] of the same molecule?
Answer: Its Drug uptake is 95%.

Question: And the fraction unbound at 160 min [9]?
Answer: The fraction unbound at 160 min was 0.58.

Question: What about the fraction unbound at 20 min [10] of the same molecule?
Answer: The fraction unbound at 20 min was 0.47.

Question: And the PPB [11]?
Answer: The PPB was 1%.

Question: And the fraction unbound at 160 min [12]?
Answer: Its fraction unbound at 160 min is 0.26.

Question: What about the Drug uptake (Kidney [13]) of the same molecule?
Answer: Its Drug uptake is 10.02 % ID/g.

Question: What about the Drug uptake (Mus musculus [14]) of the same molecule?
Answer: The Drug uptake was 0.8 % ID/g.

Question: And the Drug uptake (Kidney [15])?
Answer: The Drug uptake was 4.73 % ID/g.

Question: What about the Drug uptake (Blood [16]) of the same molecule?
Answer: The Drug uptake was 1 % ID/g.

Question: What about the Drug uptake (Mus musculus [17]) of the same molecule?
Answer: The Drug uptake was 0.57 % ID/g.

Question: And the Drug uptake [18]?
Answer: Its Drug uptake is 84%.

Question: What about the logP [19] of the same molecule?
Answer: The logP was 2.37.

Question: And the Drug uptake (Brain [20])?
Answer: The Drug uptake was 0.08 % ID/g.

Question: And the Drug uptake (Liver)?
Answer: The Drug uptake was 20.1 % ID/g.

Question: What about the Drug uptake (Muscle tissue) of the same molecule?
Answer: The Drug uptake was 0.59 % ID/g.

Question: What about the PPB [21] of the same molecule?
Answer: The PPB was 0%.

Question: What about the tissue uptake at 80 min [22] of the same molecule?
Answer: The tissue uptake at 80 min was 0.6 %ID.

Question: What about the Drug uptake [23] of the same molecule?
Answer: The Drug uptake was 2.23 % ID/g.

Question: What about the Drug uptake (Mus musculus [24]) of the same molecule?
Answer: The Drug uptake was 4.43 % ID/g.
